Data on 2 compounds can be found in ChEMBL document CHEMBL1122269, “Synthesis and biological evaluation of neutral derivatives of 5-fluoro-2'-deoxyuridine 5'-phosphate” (1983).

The test system of test [1] is P388. The experiment in a line: Percentage increase in life span of murine leukemia P388 sensitive to 5-FU at dose 300 mg/kg. Particulars: Mus musculus. In kind it is functional. The essentials:
(§1)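 P-388 model in male BDF₁ mice, six per group, average weight 23 g: 1×10^6 cells ip on day 0, then compound in 0.9% saline ip daily ×5 from 24 h. Mice were observed up to 60 days. % ILS = (T/C − 1) × 100, using median survival of treated mice versus saline-treated controls.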

Test [2] concerns P388. Put plainly: Percentage increase in life span of murine leukemia P388 resistant to 5-FU, at a dose 108 mg/kg. Particulars: Mus musculus. In kind it is functional. The essentials: as §1
Test [3] has as its system P388. The experiment in a line: Average percentage weight change on day 6 in murine leukemia P388 sensitive to 5-FU at a dose 180 mg/kg. In kind it is functional, Mus musculus. The method, boiled down: (§2)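 Male BDF₁ mice, six per group, average weight 23 g, were inoculated ip on day 0 with 1×10^6 P-388 leukemia cells, either 5-FU-sensitive or 5-FU-resistant. Compound in 0.9% saline was given ip once daily for 5 consecutive days, starting 24 h after tumor transplantation. Saline-treated animals served as controls.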

In test [4] the test system is P388. Put plainly: Average percentage weight change on day 6 in murine leukemia P388 resistant to 5-FU at dose 300 mg/Kg. In kind it is functional, Mus musculus. The method, boiled down:
as §2

In test [5] the test system is P388. The experiment in a line: Median survival time (MST) of murine leukemia P388 (1*10e 6 cells) resistant to 5-FU in mice, dose of 300 mg/kg(ip). In kind it is functional, Mus musculus. The essentials: (§3)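 Male BDF₁ mice, six per group, average weight 23 g, were inoculated ip with 1×10^6 P-388 cells on day 0. Compound in 0.9% saline was given ip daily for 5 days from 24 h post-implant. Mice were followed for 60 days or until death, and median survival time was recorded. Saline-treated controls numbered 20 mice.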

Test [6] deals with P388. Put plainly: Median survival time (MST) of murine leukemia P388 (1*10e 6 cells) resistant to 5-FU in mice, dose of 180 mg/kg(ip). It is filed as functional, Mus musculus. The method, boiled down:
as §3

In test [7] the test system is P388. Put plainly: Average percentage weight change on day 6 in murine leukemia P388 sensitive to 5-FU at dose 500 mg/kg. It is filed as functional, Mus musculus. The method, boiled down:
as §2

The subject of test [8] is P388. Put plainly: Percentage increase in life span of murine leukemia P388 sensitive to 5-FU at dose 500 mg/kg. It is filed as functional. Particulars: Mus musculus. The essentials: as §1
The test system of test [9] is P388. Put plainly: Average percentage weight change on day 6 in murine leukemia P388 resistant to 5-FU at dose 108 mg/kg. It is filed as functional, Mus musculus. The method, boiled down:
as §2

The subject of test [10] is P388. The experiment in a line: Percentage increase in life span of murine leukemia P388 sensitive to 5-FU at dose 180 mg/kg. It is filed as functional. To be noted: Mus musculus. The method, boiled down: as §1
For test [11], the system named is P388. The experiment in a line: Median survival time (MST) of murine leukemia P388 (1*10e 6 cells) sensitive to 5-FU in mice at dose of 108 mg/kg(ip). In kind it is functional, Mus musculus. The method, boiled down:
as §3

Test [12] concerns P388. Put plainly: Average percentage weight change on day 6 in murine leukemia P388 sensitive to 5-FU at a dose 108 mg/kg. It is filed as functional, Mus musculus. The essentials: as §2
Test [13] concerns P388. Put plainly: Median survival time (MST) of murine leukemia P388 (1*10e 6 cells) sensitive to 5-FU in mice, dose of 500 mg/kg(ip). In kind it is functional, Mus musculus. The essentials: as §3
The test system of test [14] is P388. Put plainly: Median survival time (MST) of murine leukemia P388 (1*10e 6 cells) sensitive to 5-FU in mice at dose of 180 mg/kg(ip). It is filed as functional, Mus musculus. The essentials:
as §3

In test [15] the test system is P388. Put plainly: Average percentage weight change on day 6 in murine leukemia P388 resistant to 5-FU at dose 180 mg/kg. In kind it is functional, Mus musculus. The method, boiled down: as §2
Test [16] concerns P388. The experiment in a line: Percentage increase in life span of murine leukemia P388 sensitive to 5-FU at dose 108 mg/kg. It is filed as functional. To be noted: Mus musculus. The method, boiled down:
as §1

For test [17], the system named is P388. Put plainly: Median survival time (MST) of murine leukemia P388 (1*10e 6 cells) resistant to 5-FU in mice, dose of 108 mg/kg(ip). In kind it is functional, Mus musculus. The method, boiled down:
as §3

Test [18] relates to P388. The experiment in a line: Percentage increase in life span of murine leukemia P388 resistant to 5-FU, at a dose 180 mg/kg. In kind it is functional. Particulars: Mus musculus. The method, boiled down: as §1
The test system of test [19] is P388. The experiment in a line: Median survival time (MST) of murine leukemia P388 (1*10e 6 cells) sensitive to 5-FU in mice, dose of 300 mg/kg(ip). It is filed as functional, Mus musculus. The essentials: as §3
Test [20] has as its system P388. The experiment in a line: Average percentage weight change on day 6 in murine leukemia P388 sensitive to 5-FU at dose 300 mg/kg. It is filed as functional, Mus musculus. The essentials:
as §2

In test [21] the test system is P388. Put plainly: Average percentage weight change on day 6 in murine leukemia P388 resistant to 5-FU at a dose of 35 mg/kg. It is filed as functional, Mus musculus. The method, boiled down: (§4)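 Male BDF₁ mice, six per group, average weight 23 g, were given 1×10^6 P-388 cells ip on day 0. Compound in 0.9% saline was dosed ip once daily for 5 consecutive days, starting 24 h after tumour transplant.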

Test [22] deals with P388. The experiment in a line: Average percentage weight change on day 6 in murine leukemia P388 sensitive to 5-FU at a dose of 20 mg/kg. It is filed as functional, Mus musculus. The method, boiled down: as §4
In test [23] the test system is P388. Put plainly: Median survival time (MST) of murine leukemia P388 (1*10e 6 cells) resistant to 5-FU in […] mice, dose of 35 mg/kg(ip). In kind it is functional, Mus musculus. The essentials:
as §3

Test [24] concerns P388. Put plainly: Median survival time (MST) of murine leukemia P388 (1*10e 6 cells) sensitive to 5-FU in mice, dose of 35 mg/kg(ip). In kind it is functional, Mus musculus. The method, boiled down:
as §3

For test [25], the system named is P388. The experiment in a line: Average percentage weight change on day 6 in murine leukemia P388 resistant to 5-FU at a dose of 20 mg/Kg. In kind it is functional, Mus musculus. The essentials: as §4
Test [26] has as its system P388. The experiment in a line: Average percentage weight change on day 6 in murine leukemia P388 resistant to 5-FU at a dose of 15 mg/kg. It is filed as functional, Mus musculus. The method, boiled down:
as §4

Test [27] has as its system P388. The experiment in a line: Median survival time (MST) of murine leukemia P388 (1*10e 6 cells) sensitive to 5-FU in mice, dose of 20 mg/kg(ip). It is filed as functional, Mus musculus. The method, boiled down: as §3
The test system of test [28] is P388. Put plainly: Percentage increase in life span of murine leukemia P388 resistant to 5-FU, at a dose 20 mg/kg. In kind it is functional. Particulars: Mus musculus. The method, boiled down:
as §1

Test [29] has as its system P388. Put plainly: Average percentage weight change on day 6 in murine leukemia P388 sensitive to 5-FU at a dose of 35 mg/kg. In kind it is functional, Mus musculus. The method, boiled down: as §4
For test [30], the system named is P388. Put plainly: Percentage increase in life span of murine leukemia P388 sensitive to 5-FU, at a dose 35 mg/kg. It is filed as functional. Particulars: Mus musculus. The essentials:
as §1

Test [31] relates to P388. Put plainly: Percentage increase in life span of murine leukemia P388 resistant to 5-FU, at a dose 35 mg/kg. It is filed as functional. To be noted: Mus musculus. The method, boiled down: as §1
Test [32] has as its system P388. The experiment in a line: Percentage increase in life span of murine leukemia P388 resistant to 5-FU, at a dose 15 mg/kg. In kind it is functional. Particulars: Mus musculus. The essentials:
as §1

The subject of test [33] is P388. The experiment in a line: Percentage increase in life span of murine leukemia P388 sensitive to 5-FU, at a dose 20 mg/kg. In kind it is functional. Particulars: Mus musculus. The method, boiled down:
as §1

In test [34] the test system is P388. Put plainly: Median survival time (MST) of murine leukemia P388 (1*10e 6 cells) resistant to 5-FU in mice, dose of 15 mg/kg(ip). It is filed as functional, Mus musculus. The essentials: as §3
Test [35] relates to P388. Put plainly: Median survival time (MST) of murine leukemia P388 (1*10e 6 cells) resistant to 5-FU in mice, dose of 20 mg/kg (i.p.). To be noted: route intraperitoneal. It is filed as functional, Mus musculus. The essentials: as §3

For `O=c1[nH]c(=O)n([C@H]2C[C@H](O)[C@@H](COP3(=O)NCCCO3)O2)cc1F` (stereo not given in full), in the test with P388 [1], the ILS at 300 mg/kg came to 55%. Also, the ILS at 108 mg/kg in the test on P388 [2] stood at 0%; in the test on P388 [16] it was 33%. Besides, the Weight change in the test on P388 [3] is -13.9%; in the test on P388 [4], -5%; in the test on P388 [7] it was -17.9%; in the test with P388 [9] it was -3.4%; with P388 [12] it was -6.6%; in the test on P388 [15], -3.7%. For the same compound, the Weight change in the test on P388 [20] is -15.7%. Moreover, the MST came out at 9 days in the test with P388 [5]; 10 days in the test on P388 [6]; 12 days in the test on P388 [11]; 17 days in the test with P388 [13]; 13 days in the test on P388 [14]; 10 days in the test with P388 [17]. Besides, the MST with P388 [19] is 14 days. The ILS at 500 mg/kg in the test on P388 [8] was determined as 89%. The ILS at 180 mg/kg with P388 [10] came out at 44%; with P388 [18] it was 0%.

As to `O=c1[nH]cc(F)c(=O)[nH]1` [FLUOROURACIL], the Weight change in the test on P388 [21] was -14.2%; in the test with P388 [22] it was -16.5%; in the test with P388 [25], -3.9%; with P388 [26], -6.2%; in the test with P388 [29], -21.8%. Also, the MST in the test on P388 [23] stood at 9 days; with P388 [24] it was 8 days; in the test with P388 [27] it was 19 days; with P388 [34], 11 days; in the test with P388 [35], 11 days. Further, the ILS at 20 mg/kg stood at 10% with P388 [28] and 111% in the test on P388 [33]. Moreover, the figures for the ILS at 35 mg/kg in the test with P388 [30] and in the test on P388 [31] were -11% and -10%, respectively. Also, the ILS at 15 mg/kg in the test with P388 [32] is 10%.
